Screening data from PubChem.
SR-BI DiI inh – inhibitors of mouse SR-BI mediated HDL lipid uptake | Q61009 | 320,000 tested, 0.96% active | ldlA[mSR-BI] CHO cells, DiI-HDL uptake fluorescence, 3 h | AID 488896 | inhibition, % at 12.5 µM;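 active = mean replicate inhibition of at least 70% and a set share of replicates each scoring 70 or more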;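 note: 0% = median of neutral control wells and 100% = median of positive control wells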
GRK2 aptamer HTS – human GRK2 inhibition via aptamer displacement; 330,000 tested, 0.59% active; bead flow cytometry, FAM-aptamer displacement from GRK2; inhibition of aptamer binding, % at 10 µM;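 active = inhibition of aptamer binding above 40%, roughly 3 SD of noise, on plates passing a quality check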;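 note: median bead fluorescence of bound FAM aptamer so fluorescent compounds give negative values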
Target sequence (P25098 whole entry, looked up): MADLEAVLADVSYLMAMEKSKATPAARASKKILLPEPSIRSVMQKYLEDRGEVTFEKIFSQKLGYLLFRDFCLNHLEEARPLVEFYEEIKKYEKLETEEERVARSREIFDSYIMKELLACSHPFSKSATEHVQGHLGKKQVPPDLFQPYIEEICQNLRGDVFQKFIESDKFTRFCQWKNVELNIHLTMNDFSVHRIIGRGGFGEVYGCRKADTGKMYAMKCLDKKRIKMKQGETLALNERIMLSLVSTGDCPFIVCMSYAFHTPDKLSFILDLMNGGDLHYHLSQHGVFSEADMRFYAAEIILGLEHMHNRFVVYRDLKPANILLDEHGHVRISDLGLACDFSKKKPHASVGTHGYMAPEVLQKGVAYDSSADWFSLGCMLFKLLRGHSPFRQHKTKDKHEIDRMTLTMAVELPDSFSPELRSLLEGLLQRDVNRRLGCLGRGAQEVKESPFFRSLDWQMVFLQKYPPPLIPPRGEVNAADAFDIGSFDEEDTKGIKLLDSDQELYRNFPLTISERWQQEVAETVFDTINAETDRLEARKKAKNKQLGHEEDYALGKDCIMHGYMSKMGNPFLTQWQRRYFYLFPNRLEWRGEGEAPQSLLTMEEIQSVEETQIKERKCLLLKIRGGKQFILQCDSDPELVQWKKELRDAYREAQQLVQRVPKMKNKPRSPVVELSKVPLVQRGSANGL
Rin1 Abl inh – blocks binding of human Rin1 to Abl. P00519+Q13671. TR-FRET Rin1/Abl binding, biochemical. inhibition, % at 7.35 µM. 360,000 tested, 0.4% active; in the data active = inhibition above about 5%, passing the limit was not always enough
SR-BI DiI-HDL act – enhances SR-BI lipid uptake from DiI-HDL; CHO ldlA[mSR-BI] cells, DiI-HDL uptake fluorescence, 3 h; 100 = double the neutral-control signal; 320,000 tested, 0.096% active; activation, % at 12.5 µM;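 active = mean replicate activation of at least 60% and every replicate at or above 60%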;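 note: 0% = median plate neutral-control signal and 100% = twice that signal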
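Test system: SR-BI-overexpressing, LDLR-lacking CHO cells; Medium: Ham's F12 with 0.5% BSA, HEPES 25 mM, pH 7.4; Schedule: 3 h, 37 °C; Technique: bottom-read fluorescence, 550/595 nm.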
GRK2 inh confirm – confirmation of human GRK2 inhibitors displacing RNA aptamer. shares compounds with GRK2 aptamer HTS. bead-bound GRK2, FAM-aptamer displacement, flow cytometry. aptamer displacement, % at 10 µM. 2,000 tested, 4% active. AID 504451;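 active = aptamer displacement above 40%, near three times the noise of non-fluorescent compounds, on plates passing quality checks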;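 note: negative values mostly reflect intrinsic compound fluorescence rather than true enhancement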
Aptamer quench 1 – quenches fluorescent RNA aptamer, GRK2 hit artifact; shares compounds with GRK2 aptamer HTS; Fluorescent RNA aptamer beads, quenching, flow cytometry; active compounds read high; 110 tested, under 10 active; fluorescence change (kMESF span), kMESF (concentration not given with the values); AID 504521;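 active = compounds whose bead fluorescence drops by more than 37 kMESF across the dose range, marking them as dye quenchers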
FAM quench CP1 – counter-screen for GRK2 aptamer inhibitors: fluorescent aptamer quenchers | shares compounds with GRK2 aptamer HTS | Carboxyfluorescein RNA aptamer on beads, flow cytometry quenching; active compounds read low | fluorescence response (% of DMSO), % at 10 µM | 2,000 tested, under 10 active | AID 504580;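 active = compounds that quench the bead-bound fluorescent RNA probe, cutting fluorescence to under half of the solvent control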;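 note: counterscreen run without GRK2 so only probe quenching by compound is measured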
Active calls of the source: *. Sampled rows, rich in hits. Any-hit rate of the full collection: about 1.9%.

What do the screens show for `CC(=O)COc1coc(CN2CCN(c3ccc(F)cc3)CC2)cc1=O`?
SR-BI DiI inh: 0; GRK2 aptamer HTS: 99*; Rin1 Abl inh: 1; SR-BI DiI-HDL act: 0; GRK2 inh confirm: 19; FAM quench CP1: 96

What do the screens show for `Cc1ccc(-n2c(C)cc(C)c(C#N)c2=O)cc1Cl`?
SR-BI DiI inh: -8; GRK2 aptamer HTS: 0; Rin1 Abl inh: 0; SR-BI DiI-HDL act: 8

How did O=C(CNC(=O)c1ccc(Cl)cc1Cl)OCC(=O)N1CCCC1 do in these assays?
SR-BI DiI inh: -39; GRK2 aptamer HTS: 56*; Rin1 Abl inh: 1; SR-BI DiI-HDL act: 39; GRK2 inh confirm: 1; FAM quench CP1: 99

How did CC1CN(C2CCN(S(=O)(=O)c3ccc(F)cc3)CC2)CC(C)O1 (stereo not drawn) do in these assays?
SR-BI DiI inh: -6; GRK2 aptamer HTS: 0; Rin1 Abl inh: 0; SR-BI DiI-HDL act: 6

How did NC(=O)C1(Nc2ccc(C(=O)O)cc2)CCCC1 do in these assays?
SR-BI DiI inh: -3; Rin1 Abl inh: 1; SR-BI DiI-HDL act: 3

What do the screens show for `Cn1c(C(=O)N2CCN(Cc3ccc4c(c3)OCO4)CC2)cc2sccc21`?
SR-BI DiI inh: -18; GRK2 aptamer HTS: 2; Rin1 Abl inh: 4; SR-BI DiI-HDL act: 18

How did O=C(COC(=O)Cc1ccc(Cl)c(Cl)c1)NCc1ccco1 do in these assays?
SR-BI DiI inh: 9; GRK2 aptamer HTS: 0; Rin1 Abl inh: 1; SR-BI DiI-HDL act: -9; GRK2 inh confirm: -3; FAM quench CP1: 101

Results for CCCC[N+](C)(C)CCC(=O)NC(C)(C)CS(=O)(=O)[O-] ?
SR-BI DiI inh: -21; GRK2 aptamer HTS: 40; Rin1 Abl inh: -2; SR-BI DiI-HDL act: 21; GRK2 inh confirm: 27; Aptamer quench 1: -236; FAM quench CP1: 103

Results for CC(C)(C)OC(=O)C[C@H]1C/C=C\C[C@H](CC(=O)NCCO)C(=O)N2CCC[C@@H]2COC1=O ?
SR-BI DiI inh: 10; GRK2 aptamer HTS: 0; Rin1 Abl inh: 3; SR-BI DiI-HDL act: -9

How did Cc1nn(-c2cccc(Cl)c2)nc1C(=O)Nc1cccc(C(=O)NC2CC2)c1 do in these assays?
SR-BI DiI inh: 55; GRK2 aptamer HTS: 2; Rin1 Abl inh: 0; SR-BI DiI-HDL act: -55; GRK2 inh confirm: 1; FAM quench CP1: 96

How did Cc1ccc(NC(=O)/C(C#N)=N/Nc2ccc(C(=O)O)cc2)c(C)c1 do in these assays?
SR-BI DiI inh: -27; GRK2 aptamer HTS: 8; Rin1 Abl inh: -1; SR-BI DiI-HDL act: 27

Results for CC(=O)c1ccc(NC(=O)CN2C(=O)NC(C)(C3CCCCC3)C2=O)cc1 (stereo not drawn) ?
SR-BI DiI inh: -33; GRK2 aptamer HTS: 2; Rin1 Abl inh: 0; SR-BI DiI-HDL act: 33

Results for COc1ccc(NC(=O)CSc2nnc3n2CCCCC3)cc1OC ?
Rin1 Abl inh: 1

What do the screens show for `Cc1cccc(/C=N/NC(=O)Cc2ccc(Cl)cc2)c1O`?
SR-BI DiI inh: 6; GRK2 aptamer HTS: 3; Rin1 Abl inh: -3; SR-BI DiI-HDL act: -6

Results for CCCc1c(C)[nH]c2ccc(NC(C)=O)cc2c1=O ?
SR-BI DiI inh: -12; GRK2 aptamer HTS: 74*; Rin1 Abl inh: -4; SR-BI DiI-HDL act: 12; GRK2 inh confirm: 0; FAM quench CP1: 110

Results for CCOc1ccc(CCNC(=O)C2CC(C)=CCC2C(=O)O)cc1OCC (stereo not drawn) ?
SR-BI DiI inh: 0; GRK2 aptamer HTS: 66*; Rin1 Abl inh: 4; SR-BI DiI-HDL act: 0; GRK2 inh confirm: 53*; Aptamer quench 1: 4.1; FAM quench CP1: 98

What do the screens show for `COc1ccc(-c2oc(=O)c3cc(OC)c(OC)cc3c2/C=C/c2ccc(OC(C)=O)cc2)cc1`?
SR-BI DiI inh: 58; GRK2 aptamer HTS: 0; Rin1 Abl inh: 1; SR-BI DiI-HDL act: -58

Results for CCC(=O)Nc1ccc(C(=O)COC(=O)Cc2ccsc2)cc1 ?
SR-BI DiI inh: 3; GRK2 aptamer HTS: 48*; Rin1 Abl inh: -2; SR-BI DiI-HDL act: -3; GRK2 inh confirm: -5; FAM quench CP1: 98

What do the screens show for `Cn1c(NCCOc2ccccc2Cl)nc2cc(-c3ccc(F)cc3)sc2c1=O`?
Rin1 Abl inh: -8

What do the screens show for `CC(=O)c1cccc(NC(=O)c2c(C)nn(-c3ccccc3)c2Cl)c1`?
SR-BI DiI inh: 61; GRK2 aptamer HTS: 0; Rin1 Abl inh: -3; SR-BI DiI-HDL act: -61; GRK2 inh confirm: 2; FAM quench CP1: 84

How did Fc1ccc(CNc2cnccn2)cc1 do in these assays?
SR-BI DiI inh: -22; GRK2 aptamer HTS: 64*; Rin1 Abl inh: -3; SR-BI DiI-HDL act: 22; GRK2 inh confirm: -1; FAM quench CP1: 100

Results for COc1ccc(CN2CCN(C(=O)c3ccco3)CC2)cc1OCc1ccccc1 ?
SR-BI DiI inh: 18; GRK2 aptamer HTS: 13; Rin1 Abl inh: 2; SR-BI DiI-HDL act: -18

How did O=C(NCCc1ccc(F)cc1)C1CCC(=O)N(CC2CCCCC2)C1 (stereo not drawn) do in these assays?
Rin1 Abl inh: 2

How did COc1ccc(CCC(=O)O)c(C(CC(=O)O)C(=O)O)c1OS(=O)(=O)c1ccc(C)cc1 (stereo not drawn) do in these assays?
Rin1 Abl inh: 1

How did CC(C)[C@H](NC(=O)c1cccc(S(=O)(=O)N2CCOCC2)c1)C(=O)OCC(=O)Nc1cccc(Br)c1 do in these assays?
SR-BI DiI inh: 32; Rin1 Abl inh: 2; SR-BI DiI-HDL act: -32

What do the screens show for `CCOc1ccc(CNC(=S)N/N=C\c2ccc([N+](=O)[O-])cc2)cc1`?
SR-BI DiI inh: 16; GRK2 aptamer HTS: 64*; Rin1 Abl inh: 3; SR-BI DiI-HDL act: -16; GRK2 inh confirm: 0; FAM quench CP1: 102

What do the screens show for `Cc1ccc(C2=NN(S(=O)(=O)c3ccccc3)C(c3ccccc3O)C2)cc1` (stereo not drawn)?
SR-BI DiI inh: -23; Rin1 Abl inh: 1; SR-BI DiI-HDL act: 23

What do the screens show for `C=CCNC(=O)c1ccc(C(=O)c2ccccc2)cc1`?
SR-BI DiI inh: 8; GRK2 aptamer HTS: 67*; Rin1 Abl inh: 0; SR-BI DiI-HDL act: -8; GRK2 inh confirm: -8; FAM quench CP1: 99
